# GASC-1 inh – inhibitors of GASC-1 histone demethylase, primary screen, biochemical, fluorescence, DELFIA europium; AID 2099, 2009; actives 0.069% (n = 330,000); GST-JMJD2C(1-420) H3K9me3 demethylation; inhibition, % at 2.35 µM;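 active = more than half of a compound's replicate wells show inhibition beyond 50%, single wells judged on their own value; inconclusive = some, but no more than half, of replicates pass 50% inhibition; inactive = no replicate passes 50% inhibition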;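 also: signal counts dimethyl H3K9 product captured on neutravidin plate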
# GRIN3A LBD mod – binders of NR3A ligand-binding domain, primary screen, biophysical, differential scanning fluorimetry, uHTS. Tm shift relative to glycine control, % at 25 µM. AID 1259313, 2017. actives 2.5% (n = 340,000). NR3A LBD differential scanning fluorimetry, Tm shift; 0% = protein alone, 100% = glycine-bound protein;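 active = melting temperature shift of at least 10% of the positive control shift, at one fixed dose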
# Rtt109 Vps75 – inhibitors of C. albicans Rtt109/Vps75 HAT, primary screen, biochemical, ThioGlo CoA-SH fluorescence, plate reader. purified Rtt109/Vps75, 4 h. inhibition, % at 34.9 µM. actives 0.16% (n = 330,000);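 active = inhibition of at least 50% in every replicate; inconclusive = best replicate reaches 50% inhibition but some replicates fall short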
# Target sequence (Q5AAJ8 whole entry, looked up): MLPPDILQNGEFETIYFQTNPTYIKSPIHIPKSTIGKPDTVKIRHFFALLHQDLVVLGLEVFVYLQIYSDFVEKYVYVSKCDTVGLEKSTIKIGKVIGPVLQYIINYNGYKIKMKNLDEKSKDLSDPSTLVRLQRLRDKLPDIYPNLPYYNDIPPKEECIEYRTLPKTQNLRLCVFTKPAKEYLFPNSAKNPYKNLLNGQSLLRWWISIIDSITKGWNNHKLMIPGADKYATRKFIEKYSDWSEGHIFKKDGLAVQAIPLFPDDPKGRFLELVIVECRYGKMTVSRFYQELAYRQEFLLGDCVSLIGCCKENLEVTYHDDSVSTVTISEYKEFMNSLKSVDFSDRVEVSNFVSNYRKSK
# T cell modulator – modulators of CD8 T cell-vesicle binding, primary screen, mouse 2C CD8+ T cells, flow cytometry. response (vesicle binding), % at 7 µM. 2C CD8+ T cell-vesicle binding; stronger effect = lower value. actives 0.068% (n = 330,000);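 active = response, share of CD8 T cells binding vesicles, and their 90th percentile fluorescence all below set limits, cut at about 80% in these data, passing the limit was not always enough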;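 also: values below 100% mean blocked vesicle binding to the CD8+ T cells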
#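 Material: 2C TCR transgenic mouse naive CD8+ T cells, MACS-purified. Also added: QL9-charged Drosophila Ld/ICAM-1/B7-1 vesicles. Timing: binding 1.5 h at 37 °C. Measured by: high-throughput flow cytometry with anti-B7-1 and anti-CD8 staining. Read-out: percent CD8+ FL2 mean versus row control. Controls: Unloaded micro-vesicles (low), QL9 vesicles with 0.7% DMSO (high).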
# A number is an active result; – = inactive; ? = inconclusive; · = not tested or not shown. An excerpt weighted towards active compounds, which were near 2.8% of everything screened.
SMILES,GASC-1 inh,GRIN3A LBD mod,Rtt109 Vps75,T cell modulator
CCCCCN(C(=O)CCC(=O)OCC(=O)c1ccc(F)c(F)c1)c1c(N)n(CCCC)c(=O)[nH]c1=O,–,–,–,–
Cc1ccc(-c2nc(NC(=O)c3ccc(S(=O)(=O)N(CCC#N)CCC#N)cc3)sc2-c2ccccc2)cc1,–,10,–,–
O=C(Nc1ccc(S(=O)(=O)N2CCOCC2)cc1)c1ccc([N+](=O)[O-])o1,–,–,–,–
COc1ccc(/C(N)=N/OC(=O)c2c(-c3ccccc3Cl)noc2C)cc1OC,–,18,–,–
O=C1/C(=C/c2ccc(Br)cc2)Oc2cc(O)ccc21,–,16,·,–
O=C(COC(=O)C1CC2CCCC(C1)C2=O)NC1CCCCC1 (stereo not given),–,–,–,–
Cc1ccc(NC(=O)/C=C/c2cccs2)c([N+](=O)[O-])c1,55.6,–,–,–
CC(=O)Nc1cccc(NC(=O)CSc2nccn2Cc2ccco2)c1,–,14,–,–
COc1ccc([N+](=O)[O-])cc1N(CC(=O)NCCSc1ccc(C)cc1)S(C)(=O)=O,–,–,–,–
Cc1cccc(NS(=O)(=O)c2ccc(C)c(C(=O)NCC(c3cccs3)N(C)C)c2)c1 (stereo not given),·,–,–,·
Cc1cc(/C=N/n2c(COc3ccccc3)nc3ccccc3c2=O)c(O)c([N+](=O)[O-])c1,–,15.5,–,–
O=C(Nc1nc(-c2ccccc2)c(-c2ccccc2)s1)c1ccc(S(=O)(=O)N2CCCC2)cc1,–,–,–,–
O=C(CSc1nnc(NC(=O)C2CCC2)s1)Nc1ccccc1,–,–,–,–
CC(OC(=O)CCCCCN=C1NS(=O)(=O)c2ccccc21)C(=O)Nc1cc(Cl)cc(Cl)c1 (stereo not given),–,18,–,–
Cc1ccc(C)c(Oc2cc(NC(=O)CCCn3nc(C)c([N+](=O)[O-])c3C)cc([N+](=O)[O-])c2)c1,–,16,–,–
CCO[C@@H]1OC(C(=O)N2CCN(Cc3ccccc3)CC2)=C[C@H](c2cn(C(C)=O)c3ccccc23)[C@H]1CCCO,–,11.5,–,–
O=C(c1ccco1)N1CCN(C(=O)c2ccc(CS(=O)c3ccc(Cl)cc3)o2)CC1 (stereo not given),–,–,–,–
Cc1cc(C)c2nc(NC(=O)[C@@H](NC(=O)c3cccc(S(=O)(=O)N4CCOCC4)c3)C(C)C)sc2c1,–,34.3,–,–
Cn1c(=O)c2c(ncn2CC(=O)N2CCN(c3ccc([N+](=O)[O-])cc3)CC2)n(C)c1=O,–,18,–,–
O=C(c1cnn2c(C(F)(F)F)cc(-c3ccco3)nc12)N1CCCCCC1,–,11,–,–
O=C(O)c1ccc(NS(=O)(=O)c2ccc(C(=O)Nc3ccccc3)cc2)cc1,–,17.0,–,–
O=C(N1CCCCC1)N1CCC(c2nc3ccccc3[nH]2)CC1,–,–,–,–
COc1ccc(NC(=S)Nc2cccc([N+](=O)[O-])c2)cc1,–,23,–,–
O=C(CCc1nc2cccnc2n1Cc1ccccc1)NCCc1ccc(Cl)cc1,–,11,–,–
O=S(=O)(c1ccccc1)N1CCN(Cc2ccccc2C(F)(F)F)CC1,·,–,–,–
SMILES,GASC-1 inh,GRIN3A LBD mod,Rtt109 Vps75,T cell modulator
NS(=O)(=O)c1ccc(NC(=S)NC(=O)/C=C/c2cccs2)cc1,–,–,–,–
O=C(NC(=S)Nc1ccccc1Br)C1CCCCC1,–,13,–,–
Cc1ccc(S(=O)(=O)Nc2ccc(N(C)S(=O)(=O)c3ccc(C)cc3)cc2)cc1,–,–,–,–
CC(=C\c1ccccc1)/C=C1/SC(=S)N(CCC(=O)Nc2ccccn2)C1=O,–,·,·,–
O=C(COc1ccccc1)OCc1csc(Nc2ccccc2)n1,–,–,–,–
COc1cc2c(cc1OC)C(C)N(C(=O)c1cc(C)on1)CC2 (stereo not given),–,13,–,–
CCCCOc1ccc(S(=O)(=O)N2CCN(c3ccc(N4CCN(CC)CC4)nn3)CC2)cc1,–,–,–,–
CCN(C(=O)COC(=O)c1cccc(S(=O)(=O)N(C)C)c1)c1c(N)n(Cc2ccccc2)c(=O)[nH]c1=O,·,–,–,·
CCc1cccc2c(C(=O)COC(=O)c3ccc([N+](=O)[O-])s3)c[nH]c12,–,10.5,·,–
